Active and inactive are the calls of the source. The rule behind the calls is not given here.
Columns and labels:
[1] = target: Nucleic Acid; assay: Binding affinity to c-myc quadruplex DNA Pu27 assessed as inhibition of c-myc amplification by PCR-stop assay; assay type: nucleic-acid assay
Outline: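 Pu27 template with partly complementary primer, 10 μM each, […], 2.5 U Taq and ligand at 1, 5, 10 or 25 μM (one series 50 μM). Cycling: 94 °C 2 min, then 30 × (94 °C, 58 °C, 72 °C, 30 s each). Products run on 16% native PAGE, GelRed stain; IC50 for 50% loss of amplification.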

[2] = tested on: Nucleic Acid; assay: Binding affinity to c-myc quadruplex DNA Pu27 assessed as conformational change up to 10 uM by circular dichroism in the presence of 100 mM K+; assay type: nucleic-acid assay
Outline: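 CD titration of 1 μM Pu27, annealed (95 °C 5 min, slow cool, 4 °C overnight) in 10 mM Tris-HCl pH 7.2, 100 mM KCl. Ligand added stepwise (0.5–10 eq.) at 25 °C, ≥10 min equilibration per addition. Spectra 230–430 nm, 1 cm cell, average of two scans, buffer baseline subtracted.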

[3] = tested on: Nucleic Acid; assay: Binding affinity to duplex DNA F10T assessed as change in melting temperature at 2 uM by FRET-melting assay; assay type: nucleic-acid assay
Outline: (§1)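 FRET melting of 0.2 μM dual-labelled oligo (FPu18T, FAM/TAMRA c-myc G-quadruplex; or F10T, HEG-linked hairpin duplex) in 10 mM Tris-HCl pH 7.2, 0.2 mM KCl, with or without 2 μM ligand. Excitation 470 nm, emission 530 nm, read every 1 °C from 37–99 °C after 30 s hold. ΔTm = Tm(DNA+ligand) − Tm(DNA); mean ± SD of at least three runs.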

[4] = tested on: Nucleic Acid; assay: Binding affinity to immobilised duplex DNA up to 10 uM by SPR assay; assay type: nucleic-acid assay
Outline: (§2)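 SPR: biotinylated DNA captured (~1000 RU) on GLH chip, blank reference cell. Running buffer 50 mM Tris-HCl pH 7.2, 100 mM KCl. Ligand at 0.3125–10 μM injected at 100 μL/min, 400 s association and 400 s dissociation, 25 °C; NaOH regeneration. KD by equilibrium analysis; mean ± SD of at least two runs.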

[5] = tested on: Nucleic Acid; assay: Binding affinity to c-myc quadruplex DNA Pu27 assessed as conformational change up to 10 uM by circular dichroism in the absence of 100 mM K+; assay type: nucleic-acid assay
Outline: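 K+-free CD: 1 μM Pu27 in 10 mM Tris-HCl pH 7.2 with ligand at 0, 3, 5 or 10 μM, co-annealed (95 °C 5 min, slow cool, 4 °C overnight). Spectra recorded at 25 °C over 230–430 nm, 1 cm cell, two scans averaged, buffer baseline subtracted.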

[6] = target: Nucleic Acid; assay: Binding affinity to immobilised c-myc quadruplex DNA G4 by SPR assay; assay type: nucleic-acid assay; outline: as §2
[7] = tested on: Nucleic Acid; assay: Binding affinity to c-myc quadruplex DNA FPu18T assessed as change in melting temperature at 2 uM by FRET-melting assay in the presence of excess of ds26 duplex DNA; assay type: nucleic-acid assay
Outline: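 Competition FRET melting: 0.2 μM FPu18T with 2 μM ligand in 10 mM Tris-HCl pH 7.2, 0.2 mM KCl, plus varying amounts of unlabelled self-complementary ds26 duplex as competitor. Fluorescence at 470/530 nm recorded per 1 °C step over 37–99 °C.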

[8] = tested on: Nucleic Acid; assay: Binding affinity to c-myc quadruplex DNA FPu18T assessed as change in melting temperature at 2 uM by FRET-melting assay; assay type: nucleic-acid assay; outline: as §1
[9] = tested on: Ramos; assay: Growth inhibition of human Ramos cell line expressing c-myc NHE III1 after 4 days by cell counting; assay type: functional, cell-based
Outline: (§3)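 Cells seeded at 1.0×10^5 per well and exposed to ligand (2.5, 5 or 10 μM) or 0.1% DMSO for 4 days. Cell counts and viability taken daily; three repeats per point.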

[10] = tested on: Ramos; assay: Down-regulation of c-myc gene expression in human Ramos cells after 4 days by RT-PCR analysis; assay type: functional, cell-based
Outline: (§4)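 Cells given ligand at 0.5, 1, 2.5 or 5 μM for 4 days. Total RNA (TRIpure) 2 μg reverse-transcribed with oligo dT18/M-MLV (42 °C 1 h). c-myc and β-actin amplified by PCR, run on 1% agarose; c-myc normalized to β-actin.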

[11] = tested on: CA46; assay: Down-regulation of c-myc gene expression in human CA46 cells at 0.5 to 5 uM after 4 days by RT-PCR analysis; assay type: functional, cell-based; outline: as §4
[12] = tested on: CA46; assay: Growth inhibition of c-myc NHE III1-deficient human CA46 cell line at 2.5 to 10 uM after 4 days by cell counting; assay type: functional, cell-based; outline: as §3

## COc1cc2c(cc1OC)-c1nc3ccc(OC)c(OCCCN4CCCCC4)c3cc1CC2
[1]
  IC50: > 50000 nM
[2]
  Activity: Active
[3]
  ΔTm: 1 °C
[4]
  Activity: inactive
[5]
  Activity: Active
[6]
  Kd: 2800 nM
[7]
  Activity: Active
[8]
  ΔTm: 11 °C

## COc1ccc2c(cc3c([n+]2C)-c2cc4c(cc2CC3)OCO4)c1OCCCN1CCN(C)CC1
[1]
  IC50: 9500 nM
[2]
  Activity: Active
[3]
  ΔTm: 0.5 °C
[4]
  Activity: inactive
[5]
  Activity: Active
[6]
  Kd: 800 nM
[7]
  Activity: Active
[8]
  ΔTm: 19 °C

## COc1ccc2nc3c(cc2c1OCCN1CCCC1)CCc1cc2c(cc1-3)OCO2
[1]
  IC50: > 50000 nM
[2]
  Activity: Active
[3]
  ΔTm: 1 °C
[4]
  Activity: inactive
[5]
  Activity: Active
[6]
  Kd: 1400 nM
[7]
  Activity: Active
[8]
  ΔTm: 5.3 °C

## COc1cc2c(cc1OC)-c1c(cc3c(OCCCN4CCCC4)c(OC)ccc3[n+]1C)CC2
[1]
  IC50: 4700 nM
[2]
  Activity: Active
[3]
  ΔTm: 1.4 °C
[4]
  Activity: inactive
[5]
  Activity: Active
[6]
  Kd: 600 nM
[7]
  Activity: Active
[8]
  ΔTm: 25.4 °C

## CCN(CC)CCOc1c(OC)ccc2nc3c(cc12)CCc1cc2c(cc1-3)OCO2
[1]
  IC50: > 50000 nM
[2]
  Activity: Active
[3]
  ΔTm: 1.6 °C
[4]
  Activity: inactive
[5]
  Activity: Active
[6]
  Kd: 2600 nM
[7]
  Activity: Active
[8]
  ΔTm: 6.3 °C

## CCN(CC)CCCOc1c(OC)ccc2nc3c(cc12)CCc1cc2c(cc1-3)OCO2
[1]
  IC50: > 50000 nM
[2]
  Activity: Active
[3]
  ΔTm: 1 °C
[4]
  Activity: inactive
[5]
  Activity: Active
[6]
  Kd: 3000 nM
[7]
  Activity: Active
[8]
  ΔTm: 6.2 °C

## CCN(CC)CCCOc1c(OC)ccc2c1cc1c([n+]2C)-c2cc3c(cc2CC1)OCO3
[1]
  IC50: 7500 nM
[2]
  Activity: Active
[3]
  ΔTm: 1.2 °C
[4]
  Activity: inactive
[5]
  Activity: Active
[6]
  Kd: 600 nM
[7]
  Activity: Active
[8]
  ΔTm: 21.8 °C

## COc1ccc2c(cc3c([n+]2C)-c2cc4c(cc2CC3)OCO4)c1OCCCN1CCCC1
[1]
  IC50: 5300 nM
[2]
  Activity: Active
[3]
  ΔTm: 1.1 °C
[4]
  Activity: inactive
[5]
  Activity: Active
[6]
  Kd: 400 nM
[7]
  Activity: Active
[8]
  ΔTm: 22.2 °C

## COc1ccc2c(cc3c([n+]2C)-c2cc4c(cc2CC3)OCO4)c1OCCCNC1CCCCC1
[1]
  IC50: 14000 nM
[2]
  Activity: Active
[3]
  ΔTm: 0.9 °C
[4]
  Activity: inactive
[5]
  Activity: Active
[6]
  Kd: 1200 nM
[7]
  Activity: Active
[8]
  ΔTm: 11.6 °C

## CCN(CC)CCCOc1c(OC)ccc2nc3c(cc12)CCc1cc(OC)c(OC)cc1-3
[1]
  IC50: > 50000 nM
[2]
  Activity: Active
[3]
  ΔTm: 0.4 °C
[4]
  Activity: inactive
[5]
  Activity: Active
[6]
  Kd: 4400 nM
[7]
  Activity: Active
[8]
  ΔTm: 11.2 °C

## COc1ccc2c(cc3c([n+]2C)-c2cc4c(cc2CC3)OCO4)c1OCCCN1CCCCC1
[1]
  IC50: 5400 nM
[2]
  Activity: Active
[3]
  ΔTm: 0.5 °C
[4]
  Activity: inactive
[5]
  Activity: Active
[6]
  Kd: 600 nM
[7]
  Activity: Active
[8]
  ΔTm: 21.4 °C

## COc1cc2c(cc1OC)-c1c(cc3c(OCCCN4CCCCC4)c(OC)ccc3[n+]1C)CC2
[1]
  IC50: 5000 nM
[9]
  growth inhibition (GI): Dose-dependent effect
[2]
  Activity: Active
[10]
  Activity: Dose-dependent effect
[11]
  Activity: inactive
[12]
  growth inhibition (GI): inactive
[3]
  ΔTm: 0.8 °C
[4]
  Activity: inactive
[5]
  Activity: Active
[6]
  Kd: 600 nM
[7]
  Activity: Active
[8]
  ΔTm: 23.2 °C
